Experimental data from paper PMC7112006 (Bioorganic Chemistry, 2010).

Legend:
[1] = test system: human T-lymphocyte cells (Molt4/C8); test: Cytostatic assay, inhibition of tumor cell proliferation; type: cell-based; conditions: Molt4/C8, read-out: IC50 (50% inhibitory concentration, tumor cell proliferation)
[2] = biological target: T1, human recombinant thymidine phosphorylase (Homo sapiens, UniProt P19971); test: Thymidine phosphorylase assay, conversion to the free base; type: biochemical; conditions: purified recombinant enzyme, 100 μM substrate, 20, 40 and 60 min; data not shown
T1 sequence (P19971 11-482): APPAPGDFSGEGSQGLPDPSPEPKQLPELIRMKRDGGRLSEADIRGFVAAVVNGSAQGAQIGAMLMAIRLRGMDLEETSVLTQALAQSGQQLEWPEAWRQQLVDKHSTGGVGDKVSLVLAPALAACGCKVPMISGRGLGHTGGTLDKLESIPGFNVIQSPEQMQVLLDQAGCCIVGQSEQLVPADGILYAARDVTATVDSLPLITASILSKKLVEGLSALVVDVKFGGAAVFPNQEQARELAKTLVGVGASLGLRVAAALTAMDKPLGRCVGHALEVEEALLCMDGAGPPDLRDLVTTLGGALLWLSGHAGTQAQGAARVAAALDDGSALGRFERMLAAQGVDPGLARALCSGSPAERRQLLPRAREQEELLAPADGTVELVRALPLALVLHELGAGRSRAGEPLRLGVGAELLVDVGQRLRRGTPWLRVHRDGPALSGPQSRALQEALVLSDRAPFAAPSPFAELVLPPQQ
Procedure, shortened: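 Aliquots taken at 20, 40 and 60 min and heat-inactivated at 95 °C for 3 min. Free base quantified by RP-8 HPLC with phosphate/heptane sulfonate (pH 3.2) to acetonitrile gradient; UV detection at 267 nm.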

[3] = biological target: uridine phosphorylase type 1 (Homo sapiens, UniProt Q16831); test: Uridine phosphorylase assay, conversion to the free base; type: biochemical; conditions: purified recombinant enzyme, 100 μM substrate, 20, 40 and 60 min; data not shown
Procedure, shortened: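 Samples taken at 20, 40 and 60 min and heated at 95 °C for 3 min. Nucleoside and free base separated on RP-8 HPLC with phosphate/heptane sulfonate (pH 3.2) to acetonitrile gradient; UV detection at 267 nm.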

uridine phosphorylase type 1, sequence (Q16831 whole entry): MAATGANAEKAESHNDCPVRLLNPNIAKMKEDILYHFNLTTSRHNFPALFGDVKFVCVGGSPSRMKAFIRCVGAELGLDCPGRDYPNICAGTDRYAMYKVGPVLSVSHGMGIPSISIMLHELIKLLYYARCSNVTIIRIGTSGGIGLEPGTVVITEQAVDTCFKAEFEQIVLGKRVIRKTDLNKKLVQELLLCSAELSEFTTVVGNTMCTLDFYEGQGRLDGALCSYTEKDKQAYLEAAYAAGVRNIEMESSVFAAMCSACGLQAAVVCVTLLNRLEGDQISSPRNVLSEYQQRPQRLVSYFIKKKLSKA

Row | IC50 [1] [µM] | Compound | further results
1 | 163 ± 21 | Nc1ccn([C@@H]2O[C@H](CO)[C@@H](O)[C@H](F)[C@H]2O)c(=O)n1 [3f, 1-(3-Deoxy-3-fluoro-β-D-glucopyranosyl)cytosine] | 
2 | 183 ± 24 | Nc1ncnc2c1ncn2[C@@H]1O[C@H](CO)[C@@H](O)[C@H](F)[C@H]1O [3g, 9-(3-Deoxy-3-fluoro-β-D-glucopyranosyl)adenine] | 
3 |  | Cc1cn([C@H]2C[C@H](O)[C@@H](CO)O2)c(=O)[nH]c1=O [thymidine] | hydrolysis to the free pyrimidine base by thymidine phosphorylase (TPase) [2]: readily converted
4 |  | O=c1ccn([C@@H]2O[C@H](CO)[C@@H](O)[C@H]2O)c(=O)[nH]1 [uridine] | hydrolysis to the free pyrimidine base by uridine phosphorylase type I (UPase) [3]: readily converted
